Laboratory results: ChEMBL document CHEMBL1140263, “Structure-based design, synthesis, and study of potent inhibitors of beta-ketoacyl-acyl carrier protein synthase III as potential antimicrobial agents” (J Med Chem, 2005)
Values after ≈ are worked out from the molar mass of the structure shown. One block for each compound: values may come before it.

Assays:
[1] = biological target: T1, Beta-ketoacyl-[acyl-carrier-protein] synthase III (Enterococcus faecalis (strain ATCC 700802 / V583), UniProt Q820T1); test: Inhibitory concentration against Enterococcus faecalis beta-Ketoacyl-acyl carrier protein synthase III
T1 sequence (Q820T1 whole entry): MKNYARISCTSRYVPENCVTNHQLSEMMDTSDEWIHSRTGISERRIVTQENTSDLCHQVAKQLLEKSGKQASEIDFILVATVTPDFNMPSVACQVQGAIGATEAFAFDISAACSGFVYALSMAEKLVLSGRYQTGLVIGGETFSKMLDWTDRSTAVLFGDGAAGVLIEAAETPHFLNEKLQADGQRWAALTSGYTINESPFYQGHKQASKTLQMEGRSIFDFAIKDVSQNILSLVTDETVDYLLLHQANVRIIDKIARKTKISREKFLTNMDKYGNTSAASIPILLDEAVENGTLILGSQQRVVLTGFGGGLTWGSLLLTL
In short: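 Coupled FabD/FabH radiometric assay with His-tagged or tagless FabH expressed in E. coli BL21(DE3). The mix held 100 mM sodium phosphate pH 7.0, 2 mM DTT, 1 mM MgCl₂, 12.5 µM E. coli holo-ACP, 10 nM FabD and 3-5 nM FabH. Malonyl-CoA was added for 1 min, then acetyl-CoA plus [³H]acetyl-CoA, NADH and NADPH for 19 min. TCA-precipitated protein was counted by liquid scintillation; DMSO ≤2% final.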

Staphylococcus aureus = test: Minimum inhibitory concentration against Staphylococcus aureus MRSA 703; assay type: functional
Escherichia coli = test: Minimum inhibitory concentration against Escherichia coli TolC- mutant in presence of membrane permeablizing agent polymyxin B; assay type: functional
Streptococcus pyogenes = test: Minimum inhibitory concentration against Streptococcus pyogenes NZ131; assay type: functional
Neisseria meningitidis = test: Minimum inhibitory concentration against Neisseria meningitides MC58 in presence of membrane permeablizing agent polymyxin B; assay type: functional
Streptococcus pneumoniae = test: Minimum inhibitory concentration against Streptococcus pneumonia ATCC 6301; assay type: functional
[2] = Minimum inhibitory concentration against Enterococcus faecalis VRE 583; assay type: functional, Enterococcus faecalis V583

Compound: O=C(Nc1ccccc1C(=O)O)c1ccc(-c2ccc(O)cc2)c(Oc2ccccc2)c1
IC50 [1]: 0.41 µM

Compound: O=C(Nc1cccc(F)c1C(=O)O)c1cccc(Oc2ccccc2)c1
IC50 [1]: 6 µM

Compound: CN1CCN(c2ccc(C(=O)Nc3ccccc3C(=O)O)cc2Oc2ccccc2)CC1
IC50 [1]: 25 µM

Compound: CCOc1ccc(-c2ccc(C(=O)Nc3ccccc3C(=O)O)cc2Oc2ccccc2)cc1
IC50 [1]: 0.22 µM

Compound: O=C(Nc1ccccc1C(=O)O)c1ccc(-c2cccc(OC(F)(F)F)c2)c(Oc2ccccc2)c1
IC50 [1]: 0.47 µM

Compound: Cc1cc(-c2ccc(C(=O)Nc3ccccc3C(=O)O)cc2Oc2ccccc2)ccc1Cl
IC50 [1]: 0.25 µM | MIC (Staphylococcus aureus): 5.6 µg/mL (≈ 12.2 µM) | MIC (Escherichia coli): 0.7 µg/mL | MIC (Streptococcus pyogenes): 1.4 µg/mL (≈ 3.06 µM) | MIC (Neisseria meningitidis): 0.7 µg/mL | MIC (Streptococcus pneumoniae): 2.8 µg/mL (≈ 6.11 µM) | MIC [2]: 5.6 µg/mL (≈ 12.2 µM)

Compound: O=C(Nc1ccccc1C(=O)O)c1ccc(-c2ccc(F)c(Cl)c2)c(Oc2ccccc2)c1
IC50 [1]: 0.57 µM

Compound: CC1CN(c2ccc(C(=O)Nc3ccccc3C(=O)O)cc2Oc2ccccc2)CC(C)N1 (configuration not stated)
IC50 [1]: 38 µM

Compound: CCN(CC)S(=O)(=O)c1cc(C(=O)Nc2ccccc2C(=O)O)ccc1F
IC50 [1]: 8.4 µM

Compound: CCN(CC)S(=O)(=O)c1cc(C(=O)Nc2ccccc2C(=O)O)ccc1OC
IC50 [1]: 11.4 µM

Compound: O=C(Nc1ccccc1C(=O)O)c1ccc(-c2ccc(F)c(F)c2)c(Oc2ccccc2)c1
IC50 [1]: 0.33 µM

Compound: CCN(CC)S(=O)(=O)c1cc(C(=O)Nc2ccccc2C(=O)O)ccc1N1CCCCC1
IC50 [1]: 2.2 µM

Second part, the compound after the results:

IC50 [1]: 0.16 µM | MIC (Staphylococcus aureus): 5.6 µg/mL (≈ 12.6 µM) | MIC (Escherichia coli): 0.7 µg/mL | MIC (Streptococcus pyogenes): 2.8 µg/mL (≈ 6.29 µM) | MIC (Neisseria meningitidis): 0.36 µg/mL | MIC (Streptococcus pneumoniae): 2.8 µg/mL (≈ 6.29 µM) | MIC [2]: 11.3 µg/mL (≈ 25.4 µM)
Compound: O=C(Nc1ccccc1C(=O)O)c1ccc(-c2ccc(F)cc2F)c(Oc2ccccc2)c1

IC50 [1]: 43 µM
Compound: O=C(Nc1sccc1C(=O)O)c1cccc(Oc2ccccc2)c1

IC50 [1]: 0.79 µM | MIC (Staphylococcus aureus): 5.6 µg/mL (≈ 12.4 µM) | MIC (Escherichia coli): 2.8 µg/mL | MIC (Streptococcus pyogenes): 2.8 µg/mL (≈ 6.2 µM) | MIC (Neisseria meningitidis): 1.4 µg/mL | MIC (Streptococcus pneumoniae): 1.4 µg/mL (≈ 3.1 µM) | MIC [2]: 5.6 µg/mL (≈ 12.4 µM)
Compound: CC(C)c1cccc(-c2ccc(C(=O)Nc3ccccc3C(=O)O)cc2Oc2ccccc2)c1

IC50 [1]: 2.1 µM
Compound: CCN(CC)S(=O)(=O)c1cc(C(=O)Nc2ccccc2C(=O)O)ccc1OCC1CCCC1

IC50 [1]: 160 µM
Compound: CCN(CC)S(=O)(=O)c1cc(C(=O)Nc2ccccc2C(=O)O)cc(C)c1Br

IC50 [1]: > 1000 µM
Compound: O=C(Nc1ncccc1C(=O)O)c1cccc(Oc2ccccc2)c1

IC50 [1]: 2.1 µM
Compound: O=C(O)c1ccc(-c2ccc(C(=O)Nc3ccccc3C(=O)O)cc2Oc2ccccc2)cc1

IC50 [1]: 0.29 µM
Compound: O=C(Nc1ccccc1C(=O)O)c1ccc(N2CCCCC2)c(Oc2ccccc2)c1

IC50 [1]: 0.27 µM | MIC (Staphylococcus aureus): 5.6 µg/mL (≈ 12.6 µM) | MIC (Escherichia coli): 5.6 µg/mL | MIC (Streptococcus pyogenes): 2.8 µg/mL (≈ 6.3 µM) | MIC (Neisseria meningitidis): 2.8 µg/mL | MIC (Streptococcus pneumoniae): 2.8 µg/mL (≈ 6.3 µM) | MIC [2]: 11.3 µg/mL (≈ 25.4 µM)
Compound: CC1CC(C)CN(c2ccc(C(=O)Nc3ccccc3C(=O)O)cc2Oc2ccccc2)C1 (configuration not stated)

IC50 [1]: 3.7 µM
Compound: O=C(O)c1cccc(Oc2cccc(C(=O)Nc3ccccc3C(=O)O)c2)c1

IC50 [1]: 5 µM
Compound: O=C(Nc1ccccc1C(=O)O)c1cccc(Oc2ccc(F)cc2)c1
